This is an account of results in ChEMBL document CHEMBL4354843, “Structure-Based Design of a Potent and Selective Covalent Inhibitor for SRC Kinase That Targets a P-Loop Cysteine” (J Med Chem, 2020).

The target in assay [1] is Tyrosine-protein kinase Tec (Homo sapiens) (UniProt P42680). The experiment in a line: Binding affinity to wild-type human partial length TEC (L341 to D620 residues) expressed in bacterial expression system assessed as residual binding level at 1 uM by Kinomescan method relative to control.
Chain of Tyrosine-protein kinase Tec (Homo sapiens) (P42680 whole entry, the tested form may be a part): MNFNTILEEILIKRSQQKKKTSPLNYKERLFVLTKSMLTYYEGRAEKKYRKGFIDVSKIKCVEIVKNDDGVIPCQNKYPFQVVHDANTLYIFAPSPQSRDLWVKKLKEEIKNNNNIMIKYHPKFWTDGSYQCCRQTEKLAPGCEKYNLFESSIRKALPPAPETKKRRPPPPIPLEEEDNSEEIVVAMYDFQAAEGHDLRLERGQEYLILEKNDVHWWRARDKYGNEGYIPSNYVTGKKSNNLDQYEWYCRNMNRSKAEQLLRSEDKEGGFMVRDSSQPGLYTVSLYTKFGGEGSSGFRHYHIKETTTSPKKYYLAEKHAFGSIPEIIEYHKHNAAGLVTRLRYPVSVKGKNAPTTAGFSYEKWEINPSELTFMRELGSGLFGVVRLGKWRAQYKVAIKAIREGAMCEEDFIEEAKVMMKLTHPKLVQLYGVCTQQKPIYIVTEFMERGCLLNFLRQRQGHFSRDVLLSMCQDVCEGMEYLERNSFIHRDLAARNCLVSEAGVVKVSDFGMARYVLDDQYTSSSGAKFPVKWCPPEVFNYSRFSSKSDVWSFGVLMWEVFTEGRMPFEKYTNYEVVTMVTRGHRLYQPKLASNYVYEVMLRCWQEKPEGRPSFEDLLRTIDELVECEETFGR
Assay [2] deals with Ephrin type-A receptor 3 (Homo sapiens) (UniProt P29320). Description: Binding affinity to wild-type human partial length EPHA3 (D604 to K889 residues) expressed in bacterial expression system assessed as residual binding level at 1 uM by Kinomescan method relative to control. In short, it runs like this: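 Active-site-directed competition binding panel of 468 kinases (KinomeScan), compound at 1 μM. The read-out is kinase remaining bound, given as a percentage of the DMSO control. […]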

Assay [3] has as its system Epidermal growth factor receptor (Homo sapiens), P00533 [UNDEFINED MUTATION]. The experiment in a line: Binding affinity to human partial length EGFR L747-T751del/Sins mutant expressed in bacterial expression system assessed as residual binding level at 1 uM by Kinomescan method relative to control. In short, it runs like this:
(§1)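 KinomeScan active site-directed competition binding panel (468 kinases), compound tested at 1 μM. Result expressed as remaining kinase signal versus DMSO control (percent of control).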

In assay [4] the target is Mitogen-activated protein kinase kinase kinase 11 (Homo sapiens) (UniProt Q16584). The experiment in a line: Binding affinity to wild-type human partial length MLK3 (I77 to W399 residues) expressed in bacterial expression system assessed as residual binding level at 1 uM by Kinomescan method relative to control.
The test system of assay [5] is Epidermal growth factor receptor (Homo sapiens), P00533 [G719C]. Description: Binding affinity to human partial length EGFR G719C mutant (R669 to V1011 residues) expressed in bacterial expression system assessed as residual binding level at 1 uM by Kinomescan method relative to control. Summed up: as §1
Assay [6] addresses Serine/threonine-protein kinase tousled-like 1 (Homo sapiens) (UniProt Q9UKI8). The experiment in a line: Binding affinity to wild-type human partial length TLK1 (K447 to A754 residues) expressed in bacterial expression system assessed as residual binding level at 1 uM by Kinomescan method relative to control.
Assay [7] concerns the target NUAK family SNF1-like kinase 2 (Homo sapiens) (UniProt Q9H093). Description: Binding affinity to wild-type human partial length SNARK (P22 to A333 residues) expressed in mammalian expression system assessed as residual binding level at 1 uM by Kinomescan method relative to control.
Assay [8] deals with Activin receptor type-1 (Homo sapiens) (UniProt Q04771). The experiment in a line: Binding affinity to wild-type human ACVR1 (C188 to C509 residues) expressed in bacterial expression system assessed as residual binding level at 1 uM by Kinomescan method relative to control. Summed up: (§2)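 Active-site-directed KinomeScan competition binding panel covering 468 kinases, compound tested at 1 μM. Each readout is the kinase signal remaining with compound, expressed as a percentage of the DMSO control. […]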

In assay [9] the test system is Epidermal growth factor receptor (Homo sapiens), P00533 [T790M]. The experiment in a line: Binding affinity to human partial length EGFR T790M mutant (R669 to G1022 residues) expressed in mammalian expression system assessed as residual binding level at 1 uM by Kinomescan method relative to control. In short, it runs like this: as §1
The target in assay [10] is Homeodomain-interacting protein kinase 2 (Homo sapiens) (UniProt Q9H2X6). The experiment in a line: Binding affinity to wild-type human partial length HIPK2 (M153 to S564 residues) expressed in mammalian expression system assessed as residual binding level at 1 uM by Kinomescan method relative to control.
Chain of Homeodomain-interacting protein kinase 2 (Homo sapiens) (Q9H2X6 whole entry, looked up, the tested form may be a part): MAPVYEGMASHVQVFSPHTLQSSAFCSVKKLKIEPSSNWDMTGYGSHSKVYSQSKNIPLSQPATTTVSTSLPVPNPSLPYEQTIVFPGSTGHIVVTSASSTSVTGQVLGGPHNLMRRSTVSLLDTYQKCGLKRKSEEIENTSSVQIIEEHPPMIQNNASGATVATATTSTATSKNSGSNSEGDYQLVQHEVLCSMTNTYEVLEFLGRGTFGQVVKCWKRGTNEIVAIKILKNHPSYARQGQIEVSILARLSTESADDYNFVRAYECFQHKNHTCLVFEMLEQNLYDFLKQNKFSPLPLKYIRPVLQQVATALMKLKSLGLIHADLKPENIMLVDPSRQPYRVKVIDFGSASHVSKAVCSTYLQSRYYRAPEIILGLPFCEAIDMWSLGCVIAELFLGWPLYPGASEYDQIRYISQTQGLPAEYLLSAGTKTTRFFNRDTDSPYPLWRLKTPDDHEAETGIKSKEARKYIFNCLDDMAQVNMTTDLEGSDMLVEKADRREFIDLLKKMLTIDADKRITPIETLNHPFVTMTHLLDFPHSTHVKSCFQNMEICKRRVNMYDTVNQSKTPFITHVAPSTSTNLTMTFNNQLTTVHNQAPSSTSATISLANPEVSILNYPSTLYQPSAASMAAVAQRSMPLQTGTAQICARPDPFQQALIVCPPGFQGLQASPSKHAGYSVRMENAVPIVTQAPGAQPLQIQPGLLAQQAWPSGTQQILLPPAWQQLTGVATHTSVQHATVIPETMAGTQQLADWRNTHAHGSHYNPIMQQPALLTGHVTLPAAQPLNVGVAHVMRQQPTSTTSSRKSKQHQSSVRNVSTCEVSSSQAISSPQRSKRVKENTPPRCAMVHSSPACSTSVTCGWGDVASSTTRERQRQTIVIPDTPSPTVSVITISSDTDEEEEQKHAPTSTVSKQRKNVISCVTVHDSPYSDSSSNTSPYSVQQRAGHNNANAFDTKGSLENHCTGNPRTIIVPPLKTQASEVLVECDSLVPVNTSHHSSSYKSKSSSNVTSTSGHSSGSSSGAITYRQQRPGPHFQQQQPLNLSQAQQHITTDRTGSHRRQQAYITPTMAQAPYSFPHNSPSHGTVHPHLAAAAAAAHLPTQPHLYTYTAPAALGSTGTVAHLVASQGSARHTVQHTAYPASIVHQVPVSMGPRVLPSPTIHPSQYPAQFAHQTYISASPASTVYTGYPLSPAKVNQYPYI
The target of assay [11] is Cyclin-dependent kinase-like 2 (Homo sapiens) (UniProt Q92772). The experiment in a line: Binding affinity to wild-type human partial length CDKL2 (M1 to D327 residues) expressed in bacterial expression system assessed as residual binding level at 1 uM by Kinomescan method relative to control.
For assay [12], the target named is Mitogen-activated protein kinase 8 (Homo sapiens) (UniProt P45983). The experiment in a line: Binding affinity to wild-type human full length JNK1 (M1 to Q384 residues) expressed in mammalian expression system assessed as residual binding level at 1 uM by Kinomescan method relative to control. In short, it runs like this: (§3)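 KinomeScan, an active site-directed competition binding panel of 468 kinases. The test compound was at 1 μM. The readout is remaining kinase binding as a percentage of the DMSO control. Scores above 35% were treated as weak binding and not listed.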
Chain of Mitogen-activated protein kinase 8 (Homo sapiens) (P45983 whole entry, the tested form may be a part): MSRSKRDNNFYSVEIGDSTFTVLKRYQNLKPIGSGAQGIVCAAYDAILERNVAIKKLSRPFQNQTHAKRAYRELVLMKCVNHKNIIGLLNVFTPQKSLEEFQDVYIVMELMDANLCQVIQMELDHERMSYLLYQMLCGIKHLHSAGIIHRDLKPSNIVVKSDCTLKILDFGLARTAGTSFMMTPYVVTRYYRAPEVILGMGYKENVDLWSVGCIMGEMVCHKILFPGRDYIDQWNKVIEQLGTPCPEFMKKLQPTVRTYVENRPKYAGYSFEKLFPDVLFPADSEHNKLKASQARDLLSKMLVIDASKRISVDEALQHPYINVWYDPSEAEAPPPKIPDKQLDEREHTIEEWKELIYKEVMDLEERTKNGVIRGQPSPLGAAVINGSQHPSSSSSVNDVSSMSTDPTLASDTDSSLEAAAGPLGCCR

Assay [13] concerns Serine/threonine-protein kinase B-raf (Homo sapiens), P15056 [V600E]. The experiment in a line: Binding affinity to human partial length BRAF V600E mutant (S429 to E741 residues) expressed in mammalian expression system assessed as residual binding level at 1 uM by Kinomescan method relative to control. Summed up:
as §1

Assay [14] addresses Casein kinase I isoform gamma-3 (Homo sapiens) (UniProt Q9Y6M4). The experiment in a line: Binding affinity to wild-type human full length CSNK1G3 (M1 to K447 residues) expressed in bacterial expression system assessed as residual binding level at 1 uM by Kinomescan method relative to control. Summed up: as §2
Assay [15] deals with Dual specificity mitogen-activated protein kinase kinase 1 (Homo sapiens) (UniProt Q02750). The experiment in a line: Binding affinity to wild-type human full length MEK1 (M1 to V393 residues) expressed in mammalian expression system assessed as residual binding level at 1 uM by Kinomescan method relative to control. In short, it runs like this: as §3
The target of assay [16] is Serine/threonine-protein kinase Nek2 (Homo sapiens) (UniProt P51955). Description: Binding affinity to wild-type human partial length NEK2 (M1 to K309 residues) expressed in bacterial expression system assessed as residual binding level at 1 uM by Kinomescan method relative to control.
Chain of Serine/threonine-protein kinase Nek2 (Homo sapiens) (P51955 whole entry, the tested form may be a part): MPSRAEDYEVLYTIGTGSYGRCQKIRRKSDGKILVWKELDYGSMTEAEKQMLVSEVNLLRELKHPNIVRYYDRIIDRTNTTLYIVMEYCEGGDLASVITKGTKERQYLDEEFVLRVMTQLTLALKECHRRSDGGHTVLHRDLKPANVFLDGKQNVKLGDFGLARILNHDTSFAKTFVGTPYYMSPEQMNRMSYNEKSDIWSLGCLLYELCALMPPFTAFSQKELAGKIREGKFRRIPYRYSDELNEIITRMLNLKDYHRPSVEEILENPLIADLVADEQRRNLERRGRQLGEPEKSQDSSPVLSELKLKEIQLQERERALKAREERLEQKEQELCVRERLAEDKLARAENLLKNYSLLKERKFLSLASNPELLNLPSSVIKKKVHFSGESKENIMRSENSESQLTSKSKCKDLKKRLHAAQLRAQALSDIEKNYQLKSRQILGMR
The target of assay [17] is Receptor tyrosine-protein kinase erbB-3 (Homo sapiens) (UniProt P21860). The experiment in a line: Binding affinity to wild-type human partial length ERBB3 (G684 to A987 residues) expressed in mammalian expression system assessed as residual binding level at 1 uM by Kinomescan method relative to control.
Assay [18] addresses G protein-coupled receptor kinase 3 (Homo sapiens) (UniProt P35626). The experiment in a line: Binding affinity to wild-type human full length GRK3 (M1 to L688 residues) expressed in mammalian expression system assessed as residual binding level at 1 uM by Kinomescan method relative to control. In short, it runs like this: as §2
Assay [19] deals with Atypical kinase COQ8A, mitochondrial (Homo sapiens) (UniProt Q8NI60). Description: Binding affinity to wild-type human full length ADCK3 (M280 to Q647 residues) expressed in bacterial expression system assessed as residual binding level at 1 uM by Kinomescan method relative to control. Summed up:
as §2

Assay [20] concerns the target TRAF2 and NCK-interacting protein kinase (Homo sapiens) (UniProt Q9UKE5). The experiment in a line: Binding affinity to wild-type human partial length TNIK (D4 to K311 residues) expressed in bacterial expression system assessed as residual binding level at 1 uM by Kinomescan method relative to control.
Assay [21] concerns the target NUAK family SNF1-like kinase 1 (Homo sapiens) (UniProt O60285). Description: Binding affinity to wild-type human partial length ARK5 (E25 to I332 residues) expressed in bacterial expression system assessed as residual binding level at 1 uM by Kinomescan method relative to control.
In assay [22] the target is Membrane-associated tyrosine- and threonine-specific cdc2-inhibitory kinase (Homo sapiens) (UniProt Q99640). The experiment in a line: Binding affinity to wild-type human partial length PKMYT1 (A88 to G366 residues) expressed in bacterial expression system assessed as residual binding level at 1 uM by Kinomescan method relative to control.

Chain of Atypical kinase COQ8A, mitochondrial (Homo sapiens) (Q8NI60 163-647 limits assumed): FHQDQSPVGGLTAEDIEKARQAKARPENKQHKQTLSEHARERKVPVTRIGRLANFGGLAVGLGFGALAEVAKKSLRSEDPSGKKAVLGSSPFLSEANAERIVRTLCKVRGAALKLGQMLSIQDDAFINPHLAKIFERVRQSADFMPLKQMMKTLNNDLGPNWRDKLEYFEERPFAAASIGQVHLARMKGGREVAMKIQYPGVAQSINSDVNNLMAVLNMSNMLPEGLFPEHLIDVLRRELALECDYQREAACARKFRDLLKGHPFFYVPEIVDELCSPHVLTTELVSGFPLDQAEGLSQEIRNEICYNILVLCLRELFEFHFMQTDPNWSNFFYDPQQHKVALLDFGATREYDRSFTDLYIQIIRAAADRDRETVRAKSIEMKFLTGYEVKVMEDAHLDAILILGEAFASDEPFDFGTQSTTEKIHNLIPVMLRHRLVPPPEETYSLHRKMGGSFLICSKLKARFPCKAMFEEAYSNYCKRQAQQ
Chain of Casein kinase I isoform gamma-3 (Homo sapiens) (Q9Y6M4 whole entry, looked up, the tested form may be a part, canonical isoform): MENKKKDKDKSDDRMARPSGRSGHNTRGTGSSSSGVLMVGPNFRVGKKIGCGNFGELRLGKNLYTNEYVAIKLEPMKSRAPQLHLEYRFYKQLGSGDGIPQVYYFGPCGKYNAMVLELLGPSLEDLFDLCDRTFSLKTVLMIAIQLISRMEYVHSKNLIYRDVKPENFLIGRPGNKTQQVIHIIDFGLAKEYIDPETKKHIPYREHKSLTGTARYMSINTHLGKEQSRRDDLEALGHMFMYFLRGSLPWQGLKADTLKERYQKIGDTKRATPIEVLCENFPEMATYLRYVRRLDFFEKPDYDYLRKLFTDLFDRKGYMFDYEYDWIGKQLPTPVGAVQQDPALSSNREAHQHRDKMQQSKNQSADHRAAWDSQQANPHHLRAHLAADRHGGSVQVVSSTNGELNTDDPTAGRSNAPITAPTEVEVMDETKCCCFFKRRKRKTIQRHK
Chain of TRAF2 and NCK-interacting protein kinase (Homo sapiens) (Q9UKE5 whole entry, looked up, the tested form may be a part): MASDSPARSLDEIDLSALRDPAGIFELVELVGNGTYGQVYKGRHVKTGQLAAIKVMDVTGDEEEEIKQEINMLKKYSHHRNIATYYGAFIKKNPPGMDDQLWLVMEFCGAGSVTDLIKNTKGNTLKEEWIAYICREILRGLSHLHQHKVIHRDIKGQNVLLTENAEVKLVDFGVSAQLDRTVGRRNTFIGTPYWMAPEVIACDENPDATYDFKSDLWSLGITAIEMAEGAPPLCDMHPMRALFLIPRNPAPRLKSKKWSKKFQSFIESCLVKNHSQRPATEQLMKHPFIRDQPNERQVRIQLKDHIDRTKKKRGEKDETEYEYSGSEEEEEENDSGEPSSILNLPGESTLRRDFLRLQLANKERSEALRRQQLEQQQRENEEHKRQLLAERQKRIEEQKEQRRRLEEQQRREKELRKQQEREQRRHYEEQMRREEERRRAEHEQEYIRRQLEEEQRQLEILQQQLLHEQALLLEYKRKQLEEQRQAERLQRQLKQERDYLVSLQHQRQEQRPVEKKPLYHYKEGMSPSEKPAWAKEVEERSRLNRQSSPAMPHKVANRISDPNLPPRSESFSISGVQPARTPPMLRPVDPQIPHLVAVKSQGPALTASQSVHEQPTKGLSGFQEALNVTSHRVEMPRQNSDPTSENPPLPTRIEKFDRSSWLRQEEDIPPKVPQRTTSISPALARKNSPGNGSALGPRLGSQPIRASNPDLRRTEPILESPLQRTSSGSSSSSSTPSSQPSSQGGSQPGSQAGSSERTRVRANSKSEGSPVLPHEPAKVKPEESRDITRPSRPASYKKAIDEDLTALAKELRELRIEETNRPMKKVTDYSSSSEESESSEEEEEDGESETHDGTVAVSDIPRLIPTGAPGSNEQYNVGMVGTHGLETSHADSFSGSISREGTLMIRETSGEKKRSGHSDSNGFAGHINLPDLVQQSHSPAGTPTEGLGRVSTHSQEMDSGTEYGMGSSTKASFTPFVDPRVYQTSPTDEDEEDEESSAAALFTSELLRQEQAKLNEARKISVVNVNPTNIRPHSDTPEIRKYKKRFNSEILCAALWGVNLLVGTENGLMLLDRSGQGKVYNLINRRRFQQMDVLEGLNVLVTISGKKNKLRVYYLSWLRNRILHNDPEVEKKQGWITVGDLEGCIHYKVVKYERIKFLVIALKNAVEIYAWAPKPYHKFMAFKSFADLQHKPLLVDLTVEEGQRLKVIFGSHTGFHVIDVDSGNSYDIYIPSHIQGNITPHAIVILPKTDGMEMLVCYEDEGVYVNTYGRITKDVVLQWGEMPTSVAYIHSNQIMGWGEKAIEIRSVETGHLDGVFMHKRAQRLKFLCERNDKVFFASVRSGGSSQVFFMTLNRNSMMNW

Take `C=CC(=O)Nc1ccccc1Nc1nc(Nc2ccc(N3CCN(C)CC3)cc2)ncc1C(=O)Nc1c(C)cccc1Cl`: the Activity in assay [1] turned out to be 95%; in assay [2], 68%; in [3] it was 73%; in assay [4], 100%; in [5], 100%; in assay [6] it was 100%. Moreover, the Activity in assay [7] was determined as 100%; in assay [8] it was 100%; in assay [9] it was 100%; in [10], 100%; in assay [11], 100%; in assay [12], 88%. Besides, the Activity was 100% in assay [13]; 100% in assay [14]; 93% in [15]; 100% in assay [16]; 89% in [17]; 100% in [18]. For the same molecule, the Activity in assay [19], in assay [20], in assay [21] and in [22] was 100% in each case.
